Laboratory results: ChEMBL document CHEMBL3856248, “2-Benzylidene-1-indanone derivatives as inhibitors of monoamine oxidase” (Bioorg Med Chem Lett, 2016)

Assays:
[1] = target: T1, Amine oxidase [flavin-containing] B (Homo sapiens, UniProt P27338); assay: Inhibition of recombinant human MAO-B using kynuramine as substrate after 20 mins by fluorescence spectrophotometric analysis
T1 sequence (P27338 whole entry): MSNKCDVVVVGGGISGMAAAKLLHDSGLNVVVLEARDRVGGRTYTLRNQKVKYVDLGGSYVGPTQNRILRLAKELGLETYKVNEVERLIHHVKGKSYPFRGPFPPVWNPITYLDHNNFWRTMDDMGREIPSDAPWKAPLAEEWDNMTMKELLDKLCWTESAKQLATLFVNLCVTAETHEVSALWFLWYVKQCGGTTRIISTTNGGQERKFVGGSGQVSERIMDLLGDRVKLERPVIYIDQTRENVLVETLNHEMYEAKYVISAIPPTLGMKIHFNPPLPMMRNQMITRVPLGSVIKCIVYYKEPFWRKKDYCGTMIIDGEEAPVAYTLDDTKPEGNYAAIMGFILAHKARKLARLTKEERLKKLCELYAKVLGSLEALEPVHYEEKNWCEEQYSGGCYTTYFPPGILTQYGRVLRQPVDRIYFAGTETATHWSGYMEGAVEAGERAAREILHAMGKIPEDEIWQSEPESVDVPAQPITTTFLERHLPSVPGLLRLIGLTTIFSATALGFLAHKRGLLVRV
In short: (§1)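 Recombinant human enzyme incubated with kynuramine and test inhibitor at 37 °C for 20 min; stopped with 2 N NaOH. The 4-hydroxyquinoline product is read at endpoint by fluorescence in alkaline medium. Inhibitor-free controls run each time.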

Homo sapiens = organism: Homo sapiens; assay: Selectivity index, ratio of IC50 for recombinant human MAO-A to IC50 for recombinant human MAO-B
In short: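 Ratio of IC50 for MAO-A to IC50 for MAO-B. Both are from the kynuramine fluorescence assay with recombinant human enzymes (37 °C, 20 min, endpoint 4-hydroxyquinoline).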

[2] = target: T2, Amine oxidase [flavin-containing] A (Homo sapiens, UniProt P21397); assay: Inhibition of recombinant human MAO-A using kynuramine as substrate after 20 mins by fluorescence spectrophotometric analysis; in short: as §1
T2 sequence (P21397 whole entry): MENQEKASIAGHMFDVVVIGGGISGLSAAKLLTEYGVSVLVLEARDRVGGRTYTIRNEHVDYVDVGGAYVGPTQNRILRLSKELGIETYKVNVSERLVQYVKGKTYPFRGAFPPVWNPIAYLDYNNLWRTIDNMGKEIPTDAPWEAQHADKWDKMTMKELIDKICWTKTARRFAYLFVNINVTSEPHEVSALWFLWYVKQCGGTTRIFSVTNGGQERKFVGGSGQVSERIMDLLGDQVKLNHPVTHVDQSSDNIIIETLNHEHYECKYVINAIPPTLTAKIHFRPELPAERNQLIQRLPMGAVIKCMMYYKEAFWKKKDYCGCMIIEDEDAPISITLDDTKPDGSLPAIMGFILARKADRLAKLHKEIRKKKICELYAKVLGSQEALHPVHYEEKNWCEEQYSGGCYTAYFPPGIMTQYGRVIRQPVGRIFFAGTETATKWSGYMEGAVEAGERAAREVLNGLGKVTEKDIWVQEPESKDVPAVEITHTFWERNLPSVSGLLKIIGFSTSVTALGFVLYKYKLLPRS

[3] = target: T3, Amine oxidase [flavin-containing] A (Rattus norvegicus, UniProt P21396); assay: Inhibition of Wistar rat liver mitochondrial MAO-A using […] as substrate after 1 hr by spectrophotometric analysis
T3 sequence (P21396 whole entry): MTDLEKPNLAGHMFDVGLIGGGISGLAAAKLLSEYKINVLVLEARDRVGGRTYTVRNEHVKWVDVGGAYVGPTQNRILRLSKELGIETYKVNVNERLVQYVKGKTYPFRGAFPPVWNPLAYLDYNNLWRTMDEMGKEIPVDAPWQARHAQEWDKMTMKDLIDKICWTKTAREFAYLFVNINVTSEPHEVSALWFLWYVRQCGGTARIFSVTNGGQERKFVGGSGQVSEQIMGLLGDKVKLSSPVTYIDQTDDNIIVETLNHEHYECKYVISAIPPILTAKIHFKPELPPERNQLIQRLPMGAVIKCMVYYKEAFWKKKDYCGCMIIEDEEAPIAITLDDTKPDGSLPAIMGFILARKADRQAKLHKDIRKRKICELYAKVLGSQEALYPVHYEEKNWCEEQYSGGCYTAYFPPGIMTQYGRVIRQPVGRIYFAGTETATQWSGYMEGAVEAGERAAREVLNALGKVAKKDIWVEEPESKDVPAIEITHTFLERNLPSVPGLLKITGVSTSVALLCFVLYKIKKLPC

[4] = target: T2, Amine oxidase [flavin-containing] A; assay: Irreversible inhibition of recombinant human MAO-A assessed as residual activity pre-incubated at 4 times IC50 for 15 mins followed by dialysis for 24 hrs and subsequent kynuramine addition measured after 20 mins by fluorescence spectrophotometric analysis relative to untreated control
[5] = target: T2, Amine oxidase [flavin-containing] A; assay: Reversible inhibition of recombinant human MAO-A assessed as residual activity pre-incubated at 4 times IC50 for 15 mins followed by dialysis for 24 hrs and subsequent kynuramine addition measured after 20 mins by fluorescence spectrophotometric analysis relative to untreated control
[6] = target: T2, Amine oxidase [flavin-containing] A; assay: Reversible inhibition of recombinant human MAO-A assessed as residual activity pre-incubated at 4 times IC50 for 15 mins followed by kynuramine addition measured after 20 mins by fluorescence spectrophotometric analysis relative to untreated control
In short: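 Undialysed comparison: MAO-A is pre-incubated 15 min with inhibitor at 4 × IC50 without dialysis. Residual activity is measured after kynuramine addition as in the IC50 assay (37 °C, 20 min, 2 N NaOH stop, fluorescence of 4-hydroxyquinoline). It is expressed relative to the inhibitor-free control.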

[7] = target: T4, Amine oxidase [flavin-containing] B (Rattus norvegicus, UniProt P19643); assay: Inhibition of Sprague-Dawley rat brain mitochondrial MAO-B using DMAPEA as substrate by HPLC analysis
T4 sequence (P19643 whole entry): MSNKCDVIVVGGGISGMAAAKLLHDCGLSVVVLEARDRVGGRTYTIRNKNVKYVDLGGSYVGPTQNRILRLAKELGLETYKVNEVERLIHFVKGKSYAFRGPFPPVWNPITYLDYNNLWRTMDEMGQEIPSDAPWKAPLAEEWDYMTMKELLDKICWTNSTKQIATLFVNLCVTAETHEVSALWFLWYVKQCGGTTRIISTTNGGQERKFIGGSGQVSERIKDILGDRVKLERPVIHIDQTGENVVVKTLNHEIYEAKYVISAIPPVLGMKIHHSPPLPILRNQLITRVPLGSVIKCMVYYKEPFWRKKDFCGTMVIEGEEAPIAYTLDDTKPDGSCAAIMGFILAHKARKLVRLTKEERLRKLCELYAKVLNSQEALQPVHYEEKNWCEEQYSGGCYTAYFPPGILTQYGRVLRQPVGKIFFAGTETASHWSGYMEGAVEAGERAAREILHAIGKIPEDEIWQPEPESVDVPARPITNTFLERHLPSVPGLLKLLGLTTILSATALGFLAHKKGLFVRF

IC50 [1] | Ratio IC50 (Homo sapiens) | IC50 [2] | IC50 [3] | Activity [5] | Activity [6] | IC50 [7] | SMILES | Activity [4]
0.0052 µM | 619 | 3.22 µM | – | – | – | – | Cc1ccc(/C=C2\Cc3cc(O)ccc3C2=O)cc1 | –
0.13 µM | 3.4 | 0.444 µM | – | – | – | – | N#Cc1cccc(/C=C2\Cc3cc(O)ccc3C2=O)c1 | –
0.014 µM | 17 | 0.235 µM | – | – | – | – | O=C1/C(=C/c2ccc(Cl)c(Cl)c2)Cc2cc(O)ccc21 | –
0.0053 µM | 198 | 1.05 µM | – | – | – | – | O=C1/C(=C/c2ccc(Br)cc2)Cc2cc(O)ccc21 | –
– | – | – | 17.3 µM | – | – | – | O=C(/C=C/c1ccc(O)cc1)c1ccc(O)cc1O [ISOLIQUIRITIGENIN] | –
0.052 µM | 17 | 0.86 µM | – | – | – | – | Cc1cccc(/C=C2\Cc3cc(O)ccc3C2=O)c1 | –
0.03 µM | 5.2 | 0.157 µM | – | – | – | – | O=C1/C(=C/c2cccc(Cl)c2)Cc2cc(O)ccc21 | –
– | – | – | – | – | – | – | C#CCN(C)Cc1ccccc1 [PARGYLINE] | 1.7%
0.376 µM | 5.2 | 1.94 µM | – | – | – | – | O=C1/C(=C/c2ccccc2)Cc2cc(O)ccc21 | –
0.06 µM | 192 | 11.5 µM | – | – | – | – | COc1ccc2c(c1)C/C(=C\c1ccc(N(C)C)cc1)C2=O | –
0.215 µM | 4.5 | 0.961 µM | – | – | – | – | CC(C)c1ccc(/C=C2\Cc3cc(O)ccc3C2=O)cc1 | –
0.768 µM | 2.2 | 1.72 µM | – | – | – | – | CN(C)c1ccc(/C=C2\Cc3cc(O)ccc3C2=O)cc1 | –
0.966 µM | 1.2 | 1.2 µM | – | – | – | – | O=C1/C(=C/c2cccc(O)c2)Cc2cc(O)ccc21 | –
0.031 µM | 49 | 1.52 µM | – | – | – | – | CN(C)c1ccc(/C=C2\Cc3ccccc3C2=O)cc1 | –
0.084 µM | 5.5 | 0.458 µM | – | – | – | – | O=C1/C(=C/c2cccc(F)c2)Cc2cc(O)ccc21 | –
2.57 µM | 2.1 | 5.43 µM | – | – | – | – | O=C1/C(=C/c2ccccc2)Cc2ccccc21 | –
2.74 µM | 0.6 | 1.67 µM | – | – | – | – | O=C1/C(=C/c2ccc(O)cc2)Cc2cc(O)ccc21 | –
0.013 µM | 10 | 0.131 µM | – | 99% | 50% | – | O=C1/C(=C/c2cccc(Br)c2)Cc2cc(O)ccc21 | –
0.047 µM | 14 | 0.679 µM | – | – | – | – | O=C1/C(=C/c2ccc(F)cc2)Cc2cc(O)ccc21 | –
– | – | – | – | – | – | 11.6 µM | COc1ccc2c(c1)C(=O)/C(=C/c1ccccc1OC)O2 | –
2.42 µM | 0.2 | 0.44 µM | – | – | – | – | O=C1/C(=C/c2ccccc2)Cc2ccc(O)cc21 | –
0.013 µM | 57 | 0.741 µM | – | – | – | – | O=C1/C(=C/c2ccc(Cl)cc2)Cc2cc(O)ccc21 | –
0.471 µM | 2.5 | 1.19 µM | – | – | – | – | COc1cccc(/C=C2\Cc3cc(O)ccc3C2=O)c1 | –
0.0092 µM | > 10900 | – | – | – | – | – | COc1ccc2c(c1)C/C(=C\c1ccccc1)C2=O | –
0.316 µM | 6.6 | 2.08 µM | – | – | – | – | N#Cc1ccc(/C=C2\Cc3cc(O)ccc3C2=O)cc1 | –
